ATG4B inh – inhibitors of human ATG4B cysteine protease. Q9Y4P1. ATG4B cleavage of LC3-PLA2, NBD-HPC fluorescence, 1 h. inhibition, % at 8.33 µM. 0.51% of 340,000 active. AID 504462; in the data active = inhibition above about 40%
UCH37 DUB inh – inhibitors of human deubiquitinating enzyme UCH37; inhibition, % (test concentration not listed); purified proteasome/UCH37, Ub-AMC cleavage fluorescence; 0.33% of 330,000 active;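 active = mean inhibition over replicate wells above about 20%, limit read from the data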;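 note: 0% = compound-free wells with enzyme and 100% = wells lacking proteasome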
Target sequence (Q9Y5K5 whole entry, looked up): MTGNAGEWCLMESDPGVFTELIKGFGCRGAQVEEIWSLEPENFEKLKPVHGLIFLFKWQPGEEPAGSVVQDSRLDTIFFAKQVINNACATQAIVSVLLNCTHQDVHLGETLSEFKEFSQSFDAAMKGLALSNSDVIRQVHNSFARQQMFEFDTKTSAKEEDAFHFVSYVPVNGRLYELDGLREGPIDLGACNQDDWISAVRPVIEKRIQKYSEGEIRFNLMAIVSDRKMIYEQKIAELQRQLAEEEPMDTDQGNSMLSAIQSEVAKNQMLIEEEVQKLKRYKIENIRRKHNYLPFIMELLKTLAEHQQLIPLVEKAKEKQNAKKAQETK
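Material: Human UCH37 enzyme supplied as purified proteasome complex | Schedule: 30 min preincubation with enzyme, 25 min cleavage at room temperature | Detection: AMC fluorescence 355/460 nm | Measure: % inhibition of Ub-AMC cleavage fluorescence | Controls: Wells without proteasome as full block, compound-free enzyme plus substrate as uninhibited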
NALP3 yeast inh – inhibitors of NALP3 inflammasome in yeast; Yeast reconstituted NLRP3/ASC/caspase-1, beta-gal luminescence, 24 h; inhibition, % at 10 µM; 0.39% of 330,000 active; AID 2825;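 active = inhibition of 50% or more; inactive = inhibition below 50%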;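 note: plate controls were induced DMSO wells for no effect and uninduced yeast grown without galactose for full effect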
Calb FLC – affects C. albicans growth with fluconazole | growth inhibition, % (test concentration not listed) | 0.57% of 300,000 active | C. albicans CaCi-2 (fluconazole-resistant clinical isolate) + fluconazole, Alamar Blue growth, 48 h | AID 1979;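 active = growth inhibition above about 58% in most replicates, limit read from the data, passing the limit was not always enough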;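 note: all wells also contain fluconazole at 8 µg/ml as a sub-toxic cotreatment; 0% = median of DMSO wells and 100% = median of geldanamycin control wells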
ALR H2O2 inh – blocks human ALR sulfhydryl oxidase activity; 3.8% of 290,000 active; AID 485317; inhibition, % (concentration not given with the values); purified ALR, DTT oxidation, H2O2 HRP-luminol luminescence; P55789;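 active = mean replicate inhibition above about 79%, with every replicate also reaching it, limit read from the data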
Target sequence (P55789 whole entry, looked up): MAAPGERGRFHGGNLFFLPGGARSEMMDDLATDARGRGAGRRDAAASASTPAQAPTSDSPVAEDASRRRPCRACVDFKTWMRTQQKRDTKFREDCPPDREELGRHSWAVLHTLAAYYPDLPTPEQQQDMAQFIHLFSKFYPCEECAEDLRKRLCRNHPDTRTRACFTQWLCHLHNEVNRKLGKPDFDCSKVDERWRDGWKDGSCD
NALP1 inh – blocks the NALP1 inflammasome reconstituted in yeast. S. cerevisiae NALP1/ASC/caspase-1 growth, X-gal OD620, 72 h. inhibition, % at 10 µM. 0.61% of 280,000 active; in the data active = inhibition mostly above about 24%, no sharp cut-off; inactive = mostly below about 32%
* marks the source's active call; other numbers are inactive results; ? = inconclusive; nt = no result shown. Sampled rows, rich in hits. Any-hit rate of the full collection: about 4.8%.

SMILES	ATG4B inh	UCH37 DUB inh	NALP3 yeast inh	Calb FLC	ALR H2O2 inh	NALP1 inh
CCOC(=O)C1=C(C)NC2=C(C(=O)CCC2)C1c1ccc(N(C)C)cc1 (stereo not given)	-15	-1	12	4	74	0
COc1ccccc1/C=C/C(=O)NCC(=O)NN=Cc1ccc(C(=O)O)cc1	nt	-17	nt	nt	nt	nt
CCCCCn1c2c(c(=N)c3ccccc31)CCC2	4	-5	-9	-4	-7	1
COc1ccc(N/N=C(\C#N)C(=N)N2CCOCC2)cc1	0	nt	5	-7	99*	0
Cc1ccccc1C(=O)NC(=S)Nc1ccccc1C(=O)O	10	1	10	-13	24	-35
Clc1ccc(Sc2oc(C=Nn3cnnc3)cc2Br)cc1	nt	-15	nt	nt	nt	nt
O=C(NCC(c1cccnc1)N1CCN(c2ccccc2)CC1)OCc1ccccc1 (stereo not given)	-6	0	15	-26	76*	24
CC(C)(C)NC(=O)NC(=O)CN1CCN(c2ccc(O)cc2)CC1	-13	1	6	6	94*	-2
CN(C)c1cccc(NC(=O)c2ccco2)c1	-3	2	19	0	99*	15
CC(CC1(O)C(=NO)CCc2nonc21)=NO (stereo not given)	nt	5	nt	nt	nt	nt
CC(C)CN(C(=O)CSc1nncs1)c1c(N)n(CC(C)C)c(=O)[nH]c1=O	-10	-1	6	2	-1	45*
CCNC(=S)NN=Cc1ccco1	nt	5	nt	nt	nt	nt
N#CCC(=O)NN=Cc1ccccc1OC/C=C/c1ccccc1	nt	1	nt	nt	nt	nt
Cc1cc(O)ccc1NC(=S)NC(=O)c1cncc(Br)c1	2	-1	14	87*	nt	6
N#CCCn1cc(C=NNC(=O)c2ccncc2)c(-c2ccccc2)n1	nt	5	nt	nt	nt	nt
O=C(COc1ccccc1[N+](=O)[O-])NN=Cc1cccc(OC(=O)c2ccc3c(c2)OCO3)c1	nt	0	nt	nt	nt	nt
O=C(COC(=O)c1ccc2c(c1)OCO2)Nc1cccc(F)c1	-42	1	15	nt	1	nt
Cc1cc(C)n2nc(C(=O)N/N=C/c3ccc(O)cc3)nc2n1	-9	nt	11	23	99*	6
CN(C)c1ccc(CNC(=O)C2CCN(S(=O)(=O)c3ccc4c(c3)CCCC(=O)N4)CC2)cc1	-3	3	20	-6	98*	17
OC1=C(O)c2nc3cc(C(F)(F)F)ccc3nc21	-5	6	13	-5	98*	nt
O=C(Nc1ccc(CN2CCOCC2)cc1)c1cc2ccccc2o1	-1	7	9	?	-8	40
COc1ccc(C(C)=NNC(=O)c2nc(C)cc(C)n2)cc1	nt	4	nt	nt	nt	nt
CC(=NNc1ccc(Cl)cc1)c1ccccn1	nt	4	nt	nt	nt	nt
COc1cc(/C=N/NC(=O)c2cc(-c3c(C)nn(-c4ccccc4)c3C)n[nH]2)ccc1O	-10	nt	-4	-10	84*	-9
OC(COc1ccc(OCc2ccccc2)cc1)CN1CCOCC1 (stereo not given)	-5	3	22	-12	0	39*
SMILES	ATG4B inh	UCH37 DUB inh	NALP3 yeast inh	Calb FLC	ALR H2O2 inh	NALP1 inh
Cc1nn(-c2ccccc2)c(Cl)c1C=NNC(=O)c1ccco1	nt	5	nt	nt	nt	nt
O=[N+]([O-])c1cc(C=NN2CCN(C3c4ccccc4-c4ccccc43)CC2)ccc1Cl	nt	7	nt	nt	nt	nt
Cc1nc(C(=NO)C(N)=O)cs1	nt	2	nt	nt	nt	nt
COc1cccc(C(=O)NCCC2=CCCCC2)c1	-6	25*	30	-8	1	-5
CCCS(=O)(=O)N1CCN=C1SCc1cccnc1	2	2	0	-12	99*	-3
O=C(Nc1ccc(Cl)cc1)ON=C1CCCC1	10	4	14	-1	55	94*
Cc1sc2ncnc(NN=Cc3ccccc3O)c2c1C	nt	-6	nt	nt	nt	nt
COc1cccc(CNc2nc3ccccc3n2CCN2CCCCC2)c1	17	4	2	4	99*	20
CCN(c1ccc(NC(=O)COC(=O)c2ccc3ccccc3n2)cc1)C(C)C	-2	1	5	-4	96*	-8
Brc1cccc(CNc2nc3ccccc3n2CCN2CCCCC2)c1	20	5	-3	8	nt	12
Cc1ccc(-c2nnn(CC(=O)N(c3cccc(F)c3)C(C(=O)NC3CCCC3)c3ccncc3)n2)o1 (stereo not given)	0	5	14	-47	-7	35*
O=C(CSc1nc(NS(=O)(=O)c2ccccc2)cc(=O)[nH]1)Nc1ccc(F)cc1	-23	3	14	7	98*	14
COc1ccc(NS(=O)(=O)c2cc(NC(=NS(=O)(=O)c3ccccc3)c3ccc(F)cc3)ccc2Cl)cc1	nt	1	nt	nt	nt	nt
COCCN1Cc2cccc(C(=O)N3CCN(c4ccccc4)CC3)c2C1=O	-3	1	5	14	95*	29
Cc1ccc(S(=O)(=O)N/N=C/c2ccc(O)c(O)c2)cc1[N+](=O)[O-]	-4	nt	11	-26	99*	-22
O=C(O)COc1ccccc1C=NNC(=O)CSc1nc2ccccc2c(=O)n1-c1ccc(Cl)cc1	nt	2	nt	nt	nt	nt
O=C(NN=CCCc1ccccc1)c1ccc(CN2c3cccc4cccc(c34)S2(=O)=O)cc1	nt	-111	nt	nt	nt	nt
OCC(CO)(CO)NCC(O)CN1c2ccccc2Sc2ccccc21 (stereo not given)	9	5	10	11	99*	17
O=[N+]([O-])c1ccccc1/C=C\C=NN1CCN(c2ccccc2)CC1	nt	4	nt	nt	nt	nt
O=C(NCCCc1ccccc1)Nc1cccc(Cl)c1	19	5	27	107*	-2	47
COc1ccc(-c2cn(Cc3ccc(C(N)=O)cc3)c(-c3ccncc3)n2)cc1	-5	-1	10	nt	98*	nt
O=C(NN=Cc1cn(-c2ccccc2)nc1-c1cc2ccccc2o1)c1c[nH]c2ccccc12	nt	-6	nt	nt	nt	nt
O=C(CN1CCN(c2ccc(F)cc2)CC1)OCc1ccccc1	-5	-1	1	-17	92*	37
CCN(CC)S(=O)(=O)c1ccc(NN=C(C)c2cccnc2)nc1	nt	9	nt	nt	nt	nt
COc1ccc(C2CC(=O)c3c(O)cc(O)cc3O2)cc1O (stereo not given)	3	nt	nt	nt	nt	nt
O=C(NN=Cc1ccccc1Cl)c1[nH]c2ccc(Br)cc2c1-c1ccccc1	nt	-13	nt	nt	nt	nt
Nc1nnnn1CC(=O)NN=C/C=C/c1ccccc1	nt	3	nt	nt	nt	nt
Cc1nn(-c2ccc(Br)cc2)c(=O)c2ccccc12	13	0	32	21	-1	5
COc1ccc(-c2c[n+]3c(n2-c2ccccc2)CCCCC3)cc1	-3	0	8	112*	2	35
